{"data": "Measurements gathered from unrelated publications", "target": "Calcium/calmodulin-dependent protein kinase kinase 2 (CAMKK2, Homo sapiens, UniProt Q96RR4)", "note": "Lines come from different studies, so protocols differ."}
{"Structure (SMILES)": "COc1cnc(Nc2cccc(S(N)(=O)=O)c2)nc1N1CCN(c2ccccc2)C(=O)C1", "test": "binding, competition with immobilised ligand", "setting": "1 µM", "remaining binding [%]": 100}
{"Structure (SMILES)": "O=C(NCCCN1CCOCC1)c1ccc(Nc2nccc(-c3cc4ccccc4s3)n2)cc1", "test": "binding, competition with immobilised ligand", "setting": "1 µM", "remaining binding [%]": 81}
{"Structure (SMILES)": "c1cnn2ncc(-c3ccnc(N4CCC45COC5)n3)c2c1", "test": "binding", "setting": "1 µM", "remaining binding [%]": 80}
{"Structure (SMILES)": "c1cncc(-c2cccc(Nc3nccc(NC4CCCCC4)n3)c2)c1", "test": "binding, competition with immobilised ligand", "setting": "10 µM", "remaining binding [%]": 69}
{"Structure (SMILES)": "CC1CCCN1c1nccc(-c2cnn3ncccc23)n1 (centres unmarked)", "test": "binding", "setting": "1 µM", "remaining binding [%]": 100}
{"Structure (SMILES)": "FC(F)(F)Oc1cccc(-c2cnc3ccc(-c4ccncc4)nn23)c1", "test": "cell-free assay, competition with immobilised ligand", "setting": "5 µM", "remaining binding [%]": 55}
{"Structure (SMILES)": "C[C@@H](c1cccc(C#N)c1)n1cc(Cl)cc(C(N)=O)c1=N", "test": "cell-free assay, competition with immobilised ligand", "setting": "1 µM", "remaining binding [%]": 100}
{"Structure (SMILES)": "Cc1cnn2ncc(-c3ccnc(N(C)C)n3)c2c1", "test": "binding", "setting": "1 µM", "remaining binding [%]": 63}
{"Structure (SMILES)": "O=C(O)[C@@H]1[C@@H](Cn2nnc3ccccc3c2=O)CC[C@H]1C(=O)c1ccc(OCCC2CCOCC2)cc1", "test": "cell-free assay, competition with immobilised ligand", "setting": "1 µM", "remaining binding [%]": 100}
{"Structure (SMILES)": "N[C@@H]1CCN(c2nccc(-c3cnn4ncccc34)n2)C1", "test": "binding", "setting": "1 µM", "remaining binding [%]": 100}
{"Structure (SMILES)": "O=C(NCC1CCOCC1)c1n[nH]cc1NC(=O)c1c(F)cccc1F", "test": "binding, competition with immobilised ligand", "setting": "1 µM", "remaining binding [%]": 68}
{"Structure (SMILES)": "C[C@H]1CCN(c2nccc(-c3cnn4ncccc34)n2)C1", "test": "binding", "setting": "1 µM", "remaining binding [%]": 74}
{"Structure (SMILES)": "CO[C@@H](C)c1c(Nc2ccc([C@H](N(C)C(=O)C3CCS(=O)(=O)CC3)C(F)(F)F)cc2)cnc2cc(Cl)nn12", "test": "cell-free assay, competition with immobilised ligand", "setting": "1 µM", "remaining binding [%]": 80}
{"Structure (SMILES)": "CN(C)c1ncc(F)c(-c2cnn3ncccc23)n1", "test": "binding", "setting": "1 µM", "remaining binding [%]": 86}
{"Structure (SMILES)": "C[C@H](c1ccc(F)cc1)N(Cc1cccc(C(=O)O)c1)C(=O)c1cnc2ccccc2c1", "test": "cell-free assay, competition with immobilised ligand", "setting": "1 µM", "remaining binding [%]": 95}
{"Structure (SMILES)": "O=C(c1ccc(Nc2nccc(-c3cc4ccccc4s3)n2)cc1)N1CCC(N2CCCC2)CC1", "test": "binding, competition with immobilised ligand", "setting": "1 µM", "remaining binding [%]": 82}
{"Structure (SMILES)": "CNC(=O)c1ccc(Nc2ncc(C(F)(F)F)c(NCc3nccnc3N(C)S(C)(=O)=O)n2)cc1", "test": "cell-free assay, competition with immobilised ligand", "setting": "0.1 µM", "remaining binding [%]": 68}
{"Structure (SMILES)": "COc1ncc2cc3ccccc3nc2c1C#N", "test": "cell-free assay, competition with immobilised ligand", "setting": "5 µM", "remaining binding [%]": 96}
{"Structure (SMILES)": "CNC(=O)[C@@H]1CC[C@@H](n2c(-c3ccc4cnccc4c3)nc3ccc(C(=O)NCc4cccc(C(N)=O)c4)cc32)C1", "test": "binding, competition with immobilised ligand", "setting": "1 µM", "remaining binding [%]": 85}
{"Structure (SMILES)": "CO[C@H]1CC[C@H](CNc2ccc(S(=O)(=O)NC(=O)c3ccc(N4CCN(CC5=C(c6ccc(Cl)cc6)CC(C)(C)CC5)CC4)cc3Oc3cnc4[nH]ccc4c3)cc2[N+](=O)[O-])CC1", "test": "cell-free assay, competition with immobilised ligand", "setting": "1 µM", "remaining binding [%]": 81}
